Measurements taken from paper PMC5624728 (Journal of pharmaceutical innovation, 2017).
≈ marks a conversion by molar mass, not a printed value. Where “and” joins values, the source holds several entries; their conditions need not be identical. Equal values may be shown once. Read-outs that look alike come from different tables or passages of the source.

Tests used:
Photolysis stability = format: physicochemical
Summary of the method: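 Half of each group was foil-wrapped as the dark control. All were held at 30 °C/65% RH under fluorescent light (2 × 20 watts) for 12 days. Aliquots at set times were assayed by HPLC. Light versus dark was compared by a repeated-measures mixed model with pairwise comparisons.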

[1] = pH stability of CSIC in solution; format: physicochemical
HIV-1 RT = details: tight-binding inhibitor; cited from earlier work
[2] = CSIC solubility in cosolvent matrixes; format: physicochemical
[3] = test system: NNRTI resistance mutation K103N; details: compared to other NNRTIs; cited from earlier work
[4] = 25 °C/60% RH and 65 °C, at least 10 days, 40% acetonitrile
Oxidation stability = format: physicochemical; details: 3% H2O2, room temperature, up to 10 days
Summary of the method: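 Test compound dissolved at 100 μg/mL final in 40% (v/v) aqueous acetonitrile containing 3% H2O2. Kept at room temperature. Aliquots taken at set intervals up to 10 days. Drug content quantified by HPLC (flow 1.4 mL/min). Results given as mean ± standard deviation.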

[5] = test system: HEC-1A human endometrial epithelial cells; details: 24 h exposure, MTT
HIV-1 = details: antiviral EC50; cited from earlier work
[6] = Solubility of CSIC in acetonitrile, water and water/acetonitrile; format: physicochemical; details: room temperature, 5 days
[7] = test system: J774A.1 mouse macrophage cells; details: J774A.1, 24 h exposure, MTT

## NC(=O)c1[nH]c2ccc(Cl)cc2c1S(=O)(=O)c1ccccc1 [CSIC, 5-chloro-3-[phenylsulfonyl] indole-2-carboxamide]
Photolysis stability; dark, 30 °C/65% RH, at least 12 days
  stability stored in the dark: stable
Photolysis stability; fluorescent light source (2 × 20 watts), 12 days
  decline of drug concentration: 4%
[1]; all pH conditions (1.2-10), at least 10 days, room temperature
  drug loss: < 5%
[1]; all pH conditions, each time point up to 10 days
  drug detected compared to time zero: more than 95%
HIV-1 RT
  binding and dissociation behaviour: binds rapidly but then dissociates very slowly
[2]; S1: PEG 400 0%, propylene glycol 50%, glycerin 50%
  Solubility: 5.23 mg/mL (≈ 15.6 mM)
[2]; S2: PEG 400 12.5%, propylene glycol 37.5%, glycerin 50%
  Solubility: 10.60 mg/mL (≈ 31.7 mM)
[2]; S3: PEG 400 12.5%, propylene glycol 50%, glycerin 37.5%
  Solubility: 12.85 mg/mL (≈ 38.4 mM)
[2]; S4: PEG 400 25%, propylene glycol 25%, glycerin 50%
  Solubility: 12.85 mg/mL (≈ 38.4 mM)
[2]; S5: PEG 400 25%, propylene glycol 37.5%, glycerin 37.5%
  Solubility: 17.08 mg/mL (≈ 51 mM)
[2]; S6: PEG 400 25%, propylene glycol 50%, glycerin 25%
  Solubility: 19.99 mg/mL (≈ 59.7 mM)
[2]; S7: PEG 400 37.5%, propylene glycol 12.5%, glycerin 50%
  Solubility: 20.46 mg/mL (≈ 61.1 mM)
[2]; S8: PEG 400 37.5%, propylene glycol 25%, glycerin 37.5%
  Solubility: 21.81 mg/mL (≈ 65.1 mM)
[2]; S9: PEG 400 37.5%, propylene glycol 37.5%, glycerin 25%
  Solubility: 24.63 mg/mL (≈ 73.6 mM)
[2]; S10: PEG 400 37.5%, propylene glycol 50%, glycerin 12.5%
  Solubility: 22.59 mg/mL (≈ 67.5 mM)
[2]; S11: PEG 400 50%, propylene glycol 0%, glycerin 50%
  Solubility: 22.86 mg/mL (≈ 68.3 mM)
[2]; S12: PEG 400 50%, propylene glycol 12.5%, glycerin 37.5%
  Solubility: 23.67 mg/mL (≈ 70.7 mM)
[2]; S13: PEG 400 50%, propylene glycol 25%, glycerin 25%
  Solubility: 24.31 mg/mL (≈ 72.6 mM)
[2]; S14: PEG 400 50%, propylene glycol 37.5%, glycerin 12.5%
  Solubility: 28.21 mg/mL (≈ 84.3 mM)
[2]; S15: PEG 400 50%, propylene glycol 50%, glycerin 0%
  Solubility: 28.64 mg/mL (≈ 85.5 mM)
[2]; S16: PEG 400:propylene glycol:glycerin 10:2:4 (PEG 400 62.5%)
  Solubility: 22.7 mg/mL (≈ 67.8 mM)
[2]; S17: PEG 400:propylene glycol:glycerin 10:3:3 (PEG 400 62.5%)
  Solubility: 20.7 mg/mL (≈ 61.8 mM)
[2]; S18: PEG 400:propylene glycol:glycerin 10:4:2 (PEG 400 62.5%), i.e. 5:2:1 w/w/w
  Solubility: 30.2 mg/mL (≈ 90.2 mM)
[2]; S19: PEG 400:propylene glycol:glycerin 6:1:1 (PEG 400 75%)
  Solubility: 29.1 mg/mL (≈ 86.9 mM)
[2]; S20: PEG 400:propylene glycol:glycerin 3:1:0 (PEG 400 75%)
  Solubility: 28.8 mg/mL (≈ 86 mM)
[3]
  activity against K103N: retaining good activity
other
  log P: ~ 3
1:1 (v/v) octanol/water
  Log P: 3.72
1:2 (v/v) octanol/water
  Log P: 3.72
2:1 (v/v) octanol/water
  Log P: 3.69
[4]
  drug concentration over time: remained unchanged
Oxidation stability
  drug loss: 20%
[5]
  50% cytotoxic concentration (CC50): greater than 5 μg/mL
HIV-1
  EC50: ~1 nM and 1 nM
[6]; 40% (v/v) acetonitrile
  Solubility: 0.36 mg/mL and 1.1 mM
[6]; 100% acetonitrile
  Solubility: 1.7 mg/mL and 5.1 mM
[6]; water
  Solubility: 0.0014 mg/mL and 4.3 μM
[7]
  50% cytotoxic concentration (CC50): greater than 5 μg/mL
